≈ marks a conversion by molar mass, not a printed value. Calls of active or inactive are those of the source. The calls are words filed in the database; no cut-off is given here.
Key:
Staphylococcus aureus [1] = assay: Antibacterial activity against methicillin resistant Staphylococcus aureus 386 assessed as inhibition of bacterial growth at 0.5 ug/ml incubated for 18 to 20 hrs by CLSI protocol based broth microdilution method; type: functional, organism-based; settings: dose 0.5 µg/ml, time 18-20 hrs
Staphylococcus aureus [2] = assay: Antibacterial activity against methicillin resistant Staphylococcus aureus 385 assessed as inhibition of bacterial growth at 0.5 ug/ml incubated for 18 to 20 hrs by CLSI protocol based broth microdilution method; type: functional, organism-based; settings: dose 0.5 µg/ml, time 18-20 hrs
Staphylococcus aureus [3] = assay: Antibacterial activity against vancomycin resistant Staphylococcus aureus 9 assessed as inhibition of bacterial growth at 0.5 ug/ml incubated for 18 to 20 hrs by CLSI protocol based broth microdilution method; type: functional, organism-based; settings: dose 0.5 µg/ml, time 18-20 hrs
Staphylococcus aureus [4] = assay: Antibacterial activity against methicillin resistant Staphylococcus aureus 123 assessed as inhibition of bacterial growth at 0.5 ug/ml incubated for 18 to 20 hrs by CLSI protocol based broth microdilution method; type: functional, organism-based; settings: dose 0.5 µg/ml, time 18-20 hrs
Staphylococcus aureus [5] = assay: Antibacterial activity against methicillin sensitive Staphylococcus aureus 6538 assessed as inhibition of bacterial growth at 0.5 ug/ml incubated for 18 to 20 hrs by CLSI protocol based broth microdilution method; type: functional, organism-based; settings: dose 0.5 µg/ml, time 18-20 hrs
Summary of the method: (§1)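 Staphylococcal and E. coli strains were diluted from a 0.5 McFarland suspension in cation-adjusted Mueller Hinton broth to ~5 × 10^5 CFU mL−1. They were incubated with serial dilutions of test agent in broth microdilution, and the MIC was recorded.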

Staphylococcus aureus [6] = assay: Antibacterial activity against methicillin resistant Staphylococcus aureus 119 assessed as inhibition of bacterial growth at 0.5 ug/ml incubated for 18 to 20 hrs by CLSI protocol based broth microdilution method; type: functional, organism-based; settings: dose 0.5 µg/ml, time 18-20 hrs
Staphylococcus aureus [7] = assay: Antibacterial activity against vancomycin resistant Staphylococcus aureus 10 assessed as inhibition of bacterial growth at 0.5 ug/ml incubated for 18 to 20 hrs by CLSI protocol based broth microdilution method; type: functional, organism-based; settings: dose 0.5 µg/ml, time 18-20 hrs
Staphylococcus aureus [8] = assay: Antibacterial activity against vancomycin resistant Staphylococcus aureus 12 assessed as inhibition of bacterial growth at 0.5 ug/ml incubated for 18 to 20 hrs by CLSI protocol based broth microdilution method; type: functional, organism-based; settings: dose 0.5 µg/ml, time 18-20 hrs
Staphylococcus aureus [9] = assay: Antibacterial activity against methicillin resistant Staphylococcus aureus 384 assessed as inhibition of bacterial growth at 0.5 ug/ml incubated for 18 to 20 hrs by CLSI protocol based broth microdilution method; type: functional, organism-based; settings: dose 0.5 µg/ml, time 18-20 hrs
Staphylococcus aureus [10] = assay: Antibacterial activity against methicillin sensitive Staphylococcus aureus 107 assessed as inhibition of bacterial growth at 0.5 ug/ml incubated for 18 to 20 hrs by CLSI protocol based broth microdilution method; type: functional, organism-based; settings: dose 0.5 µg/ml, time 18-20 hrs; summary of the method: as §1
Staphylococcus aureus [11] = assay: Antibacterial activity against methicillin resistant Staphylococcus aureus NRS384 USA300 assessed as inhibition of bacterial growth incubated for 18 to 20 hrs by CLSI protocol based broth microdilution method; type: functional; settings: time 18-20 hrs, read-out: MIC
Summary of the method: (§2)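 Broth microdilution against staphylococcal clinical isolates. Each strain was prepared as a 0.5 McFarland suspension and diluted in cation-adjusted Mueller Hinton broth to ~5 × 10^5 CFU mL−1. Serial dilutions of test agents in DMSO stock were incubated with the bacteria, and the MIC was recorded.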

Staphylococcus aureus [12] = assay: Antibacterial activity against methicillin resistant Staphylococcus aureus 123 assessed as inhibition of bacterial growth incubated for 18 to 20 hrs by CLSI protocol based broth microdilution method; type: functional; settings: time 18-20 hrs; summary of the method: as §2
Staphylococcus aureus [13] = assay: Antibacterial activity against vancomycin resistant Staphylococcus aureus 12 assessed as inhibition of bacterial growth incubated for 18 to 20 hrs by CLSI protocol based broth microdilution method; type: functional; settings: time 18-20 hrs; summary of the method: as §2
Enterococcus faecalis = assay: Antibacterial activity against Enterococcus faecalis 51299 assessed as inhibition of bacterial growth incubated for 18 to 20 hrs by CLSI protocol based broth microdilution method; type: functional; settings: time 18-20 hrs
Summary of the method: (§3)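 Enterococci and L. monocytogenes were diluted from a 0.5 McFarland suspension in TSB. They were incubated with serial dilutions of test agent in broth microdilution, and the MIC was recorded.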

Staphylococcus aureus [14] = assay: Antibacterial activity against methicillin resistant Staphylococcus aureus 386 assessed as inhibition of bacterial growth incubated for 18 to 20 hrs by CLSI protocol based broth microdilution method; type: functional; settings: time 18-20 hrs; summary of the method: as §2
Staphylococcus aureus [15] = assay: Antibacterial activity against methicillin resistant Staphylococcus aureus 384 assessed as inhibition of bacterial growth incubated for 18 to 20 hrs by CLSI protocol based broth microdilution method; type: functional; settings: time 18-20 hrs; summary of the method: as §2
Streptococcus pneumoniae [16] = assay: Antibacterial activity against Streptococcus pneumoniae 700677 assessed as inhibition of bacterial growth incubated for 18 to 20 hrs by CLSI protocol based broth microdilution method; type: functional; settings: time 18-20 hrs
Summary of the method: (§4)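 Streptococci were diluted from a 0.5 McFarland suspension in cation-adjusted Mueller Hinton broth with 5% lysed horse blood. They were incubated with serial dilutions of test agent in broth microdilution, and the MIC was recorded.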

Staphylococcus aureus [17] = assay: Antibacterial activity against methicillin resistant Staphylococcus aureus 385 assessed as inhibition of bacterial growth incubated for 18 to 20 hrs by CLSI protocol based broth microdilution method; type: functional; settings: time 18-20 hrs; summary of the method: as §2
Listeria monocytogenes = assay: Antibacterial activity against Listeria monocytogenes 19111 assessed as inhibition of bacterial growth incubated for 18 to 20 hrs by CLSI protocol based broth microdilution method; type: functional; settings: time 18-20 hrs; summary of the method: as §3
Streptococcus pyogenes [18] = assay: Antibacterial activity against Streptococcus pyogenes MGAS 9882 assessed as inhibition of bacterial growth incubated for 18 to 20 hrs by CLSI protocol based broth microdilution method; type: functional; settings: time 18-20 hrs; summary of the method: as §4
Streptococcus mutans = assay: Antibacterial activity against Streptococcus mutans 25175 assessed as inhibition of bacterial growth incubated for 18 to 20 hrs by CLSI protocol based broth microdilution method; type: functional; settings: time 18-20 hrs; summary of the method: as §4
Vero = assay: Cytotoxicity against African green monkey Vero cells assessed as reduction in cell viability at 64 ug/ml incubated for 24 hrs by MTS assay; type: toxicity, cell-based; settings: chlorocebus sabaeus, dose 64 µg/ml
Summary of the method: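 Vero or HaCaT cells were exposed to 32, 64 and 128 μg mL−1 compound in triplicate for 24 h at 37 °C, 5% CO2, with a DMSO control. MTS was then added for 4 h and OD490 read. Analysis used two-way ANOVA with Dunnett's post hoc test (p < 0.05).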

Staphylococcus aureus [19] = assay: Antibacterial activity against methicillin sensitive Staphylococcus aureus 6538 assessed as inhibition of bacterial growth incubated for 18 to 20 hrs by CLSI protocol based broth microdilution method; type: functional; settings: time 18-20 hrs; summary of the method: as §2
Staphylococcus aureus [20] = assay: Antibacterial activity against vancomycin resistant Staphylococcus aureus 9 assessed as inhibition of bacterial growth incubated for 18 to 20 hrs by CLSI protocol based broth microdilution method; type: functional; settings: time 18-20 hrs; summary of the method: as §2
[21] = tested on: Staphylococcus epidermidis; assay: Antibacterial activity against Staphylococcus epidermidis 101 assessed as inhibition of bacterial growth incubated for 18 to 20 hrs by CLSI protocol based broth microdilution method; type: functional; settings: time 18-20 hrs; summary of the method: as §1
Staphylococcus aureus [22] = assay: Antibacterial activity against methicillin sensitive Staphylococcus aureus 107 assessed as inhibition of bacterial growth incubated for 18 to 20 hrs by CLSI protocol based broth microdilution method; type: functional; settings: time 18-20 hrs; summary of the method: as §2
Staphylococcus aureus [23] = assay: Antibacterial activity against methicillin resistant Staphylococcus aureus 119 assessed as inhibition of bacterial growth incubated for 18 to 20 hrs by CLSI protocol based broth microdilution method; type: functional; settings: time 18-20 hrs; summary of the method: as §2
Enterococcus faecium = assay: Antibacterial activity against Enterococcus faecium 700221 assessed as inhibition of bacterial growth incubated for 18 to 20 hrs by CLSI protocol based broth microdilution method; type: functional; settings: time 18-20 hrs; summary of the method: as §3
Staphylococcus aureus [24] = assay: Antibacterial activity against vancomycin resistant Staphylococcus aureus 10 assessed as inhibition of bacterial growth incubated for 18 to 20 hrs by CLSI protocol based broth microdilution method; type: functional; settings: time 18-20 hrs; summary of the method: as §2
Streptococcus pneumoniae [25] = assay: Antibacterial activity against Streptococcus pneumoniae 51916 assessed as inhibition of bacterial growth incubated for 18 to 20 hrs by CLSI protocol based broth microdilution method; type: functional; settings: time 18-20 hrs; summary of the method: as §4
Streptococcus pyogenes [26] = assay: Antibacterial activity against Streptococcus pyogenes MGAS 1882 assessed as inhibition of bacterial growth incubated for 18 to 20 hrs by CLSI protocol based broth microdilution method; type: functional; settings: time 18-20 hrs; summary of the method: as §4

Structure (SMILES)	Activity (Staphylococcus aureus [1])	Activity (Staphylococcus aureus [2])	Activity (Staphylococcus aureus [3])	Activity (Staphylococcus aureus [4])	Activity (Staphylococcus aureus [5])	Activity (Staphylococcus aureus [6])	Activity (Staphylococcus aureus [7])	Activity (Staphylococcus aureus [8])	Activity (Staphylococcus aureus [9])	Activity (Staphylococcus aureus [10])	MIC (Staphylococcus aureus [11])	further results
C/C(=N\NC(=N)N)c1ccc(NC(=O)Nc2ccc(C#CC(C)(C)C)cc2)cc1	Active	Active	Active	Active	Active	Active	Active	Active	Active	Active	0.5 µg/mL (≈ 1.28 µM)	
C/C(=N\NC(=N)N)c1ccc(NC(=O)Nc2ccc(C#CC3CCCCC3)cc2)cc1											4000 µg/mL (≈ 9600 µM)	
CCCCC#Cc1ccc(NC(=O)Nc2ccc(/C(C)=N/NC(=N)N)cc2)cc1	Active	Active	Active	Active	Active	Active	Active	Active	Active	Active	0.5 µg/mL (≈ 1.28 µM)	MIC (Staphylococcus aureus [12]): 0.5 µg/mL (≈ 1.28 µM); MIC (Staphylococcus aureus [13]): 0.5 µg/mL (≈ 1.28 µM); MIC (Enterococcus faecalis): 0.5 µg/mL (≈ 1.28 µM); MIC (Staphylococcus aureus [14]): 0.5 µg/mL (≈ 1.28 µM); MIC (Staphylococcus aureus [15]): 0.5 µg/mL (≈ 1.28 µM); MIC (Streptococcus pneumoniae [16]): 0.5 µg/mL (≈ 1.28 µM); MIC (Staphylococcus aureus [17]): 0.5 µg/mL (≈ 1.28 µM); MIC (Listeria monocytogenes): 0.5 µg/mL (≈ 1.28 µM); MIC (Streptococcus pyogenes [18]): 0.5 µg/mL (≈ 1.28 µM); MIC (Streptococcus mutans): 0.5 µg/mL (≈ 1.28 µM); Activity (Vero): Non-Toxic; MIC (Staphylococcus aureus [19]): 0.5 µg/mL (≈ 1.28 µM); MIC (Staphylococcus aureus [20]): 0.5 µg/mL (≈ 1.28 µM); MIC [21]: 0.5 µg/mL (≈ 1.28 µM); MIC (Staphylococcus aureus [22]): 0.5 µg/mL (≈ 1.28 µM); MIC (Staphylococcus aureus [23]): 0.5 µg/mL (≈ 1.28 µM); MIC (Enterococcus faecium): 0.5 µg/mL (≈ 1.28 µM); MIC (Staphylococcus aureus [24]): 0.5 µg/mL (≈ 1.28 µM); MIC (Streptococcus pneumoniae [25]): 0.5 µg/mL (≈ 1.28 µM); MIC (Streptococcus pyogenes [26]): 0.5 µg/mL (≈ 1.28 µM)

— ChEMBL document CHEMBL5230171, “Expanding the structure-activity relationships of alkynyl diphenylurea scaffold as promising antibacterial agents” (RSC Med Chem, 2023)
